Measurements taken from ChEMBL document CHEMBL1122688, “Antimycotic azoles. 7. Synthesis and antifungal properties of a series of novel triazol-3-ones” (1984).

What was measured:
[1] = In vivo activity against microsporosis guinea pig, measured as the ratio of animals cured/animals infected (C/I) at dose 20 mg/kg; C/I = 2/2; type: functional
Trichophyton rubrum = test: In vitro antifungal activity against Trichophyton rubrum; type: functional
Procedure, shortened: (§1)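 Fungal growth-inhibition screen (Godefroi method) against dermatophytes, yeasts, moulds and other fungi. The value is the lowest concentration (µg/mL) giving total inhibition of growth, tested up to 100 µg/mL.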

Phialophora verrucosa = test: In vitro antifungal activity against Phialophora verrucosa; type: functional; procedure, shortened: as §1
Sporothrix schenckii = test: In vitro antifungal activity against Sporothrix schenck ii; type: functional; procedure, shortened: as §1
[2] = In vitro antifungal activity against Mucor sp; type: functional; procedure, shortened: as §1
[3] = In vivo activity against microsporosis guinea pig, measured as the ratio of animals cured/animals infected (C/I) at dose 10 mg/kg; C/I = 0/2; type: functional
Trichophyton benhamiae = test: In vitro antifungal activity against Trichophyton mentagrophytes; type: functional, Arthroderma benhamiae; procedure, shortened: as §1
Cryptococcus neoformans = test: In vitro antifungal activity against Cryptococcus neoformans; type: functional; procedure, shortened: as §1
[4] = In vivo activity against vaginal candidoses in rats, measured as the ratio of animals cured/animals infected (C/I) at dose 10 mg/kg; C/I = 3/4; type: functional
Candida albicans = test: In vitro antifungal activity against Candida albicans; type: functional; procedure, shortened: as §1
Candida tropicalis = test: In vitro antifungal activity against Candida tropicalis; type: functional; procedure, shortened: as §1
Aspergillus fumigatus = test: In vitro antifungal activity against Aspergillus fumigatus; type: functional; procedure, shortened: as §1
Saprolegnia = test: In vitro antifungal activity against Saprolegnia sp; type: functional; procedure, shortened: as §1
Microsporum canis = test: In vitro antifungal activity against Microsporum canis; type: functional; procedure, shortened: as §1
[5] = In vivo activity against vaginal candidoses in rats, measured as the ratio of animals cured/animals infected (C/I) at dose 2.5 mg/kg; C/I = 0/2; type: functional
[6] = In vivo activity against vaginal candidoses in rats, measured as the ratio of animals cured/animals infected (C/I) at dose 10 mg/kg; C/I = 2/2; type: functional
Rattus norvegicus [7] = test: In vivo activity against vaginal candidoses in rats, measured as the ratio of animals cured/animals infected (C/I) at dose 1.25 mg/kg; C/I = 5/6; type: functional
[8] = In vivo activity against microsporosis guinea pig, measured as the ratio of animals cured/animals infected (C/I) at dose 1.25 mg/kg; C/I = 0/2; type: functional
[9] = In vivo activity against microsporosis guinea pig, measured as the ratio of animals cured/animals infected (C/I) at dose 2.5 mg/kg; C/I = 0/2; type: functional
[10] = In vivo activity against microsporosis guinea pig, measured as the ratio of animals cured/animals infected (C/I) at dose 10 mg/kg; C/I = 1/8; type: functional
[11] = In vivo activity against vaginal candidoses in rats, measured as the ratio of animals cured/animals infected (C/I) at dose 0.63 mg/kg; C/I = 4/8; type: functional
[12] = In vivo activity against vaginal candidoses in rats, measured as the ratio of animals cured/animals infected (C/I) at dose 2.5 mg/kg; C/I = 4/6; type: functional
[13] = In vivo activity against microsporosis guinea pig, measured as the ratio of animals cured/animals infected (C/I) at dose 1.25 mg/kg; C/I = 0/6; type: functional
[14] = In vivo activity against vaginal candidoses in rats, measured as the ratio of animals cured/animals infected (C/I) at dose 10 mg/kg; C/I = 6/6; type: functional
[15] = In vivo activity against vaginal candidoses in rats, measured as the ratio of animals cured/animals infected (C/I) at dose 0.63 mg/kg; C/I = 3/10; type: functional
[16] = In vivo activity against microsporosis guinea pig, measured as the ratio of animals cured/animals infected (C/I) at dose 2.5 mg/kg; C/I = 0/5; type: functional
[17] = In vivo activity against vaginal candidoses in rats, measured as the ratio of animals cured/animals infected (C/I) at dose 2.5 mg/kg; C/I = 9/10; type: functional
Rattus norvegicus [18] = test: In vivo activity against vaginal candidoses in rats, measured as the ratio of animals cured/animals infected (C/I) at dose 1.25 mg/kg; C/I = 9/10; type: functional
[19] = In vivo activity against vaginal candidoses in rats, measured as the ratio of animals cured/animals infected (C/I) at dose 0.63 mg/kg; C/I = 0/2; type: functional
[20] = In vivo activity against vaginal candidoses in rats, measured as the ratio of animals cured/animals infected (C/I) at dose 2.5 mg/kg; C/I = 1/4; type: functional
[21] = In vivo activity against microsporosis guinea pig, measured as the ratio of animals cured/animals infected (C/I) at dose 2.5 mg/kg; 4/6; type: functional
[22] = In vivo activity against microsporosis guinea pig, measured as the ratio of animals cured/animals infected (C/I) at dose 1.25 mg/kg; 0/4; type: functional
[23] = In vivo activity against vaginal candidoses in rats, measured as the ratio of animals cured/animals infected (C/I) at dose 0.63 mg/kg; 1/6; type: functional
[24] = In vivo activity against vaginal candidoses in rats, measured as the ratio of animals cured/animals infected (C/I) at dose 2.5 mg/kg; 3/6; type: functional
[25] = In vivo activity against microsporosis guinea pig, measured as the ratio of animals cured/animals infected (C/I) at dose 10 mg/kg; 2/2; type: functional
[26] = In vivo activity against vaginal candidoses in rats, measured as the ratio of animals cured/animals infected (C/I) at dose 1.25 mg/kg; 1/2; type: functional
[27] = In vivo activity against microsporosis guinea pig, measured as the ratio of animals cured/animals infected (C/I) at dose 20 mg/kg; C/I = 1/6

Structure (SMILES) | Inhibition (Trichophyton rubrum) [µg/mL] | Inhibition (Phialophora verrucosa) [µg/mL] | Inhibition (Sporothrix schenckii) [µg/mL] | Inhibition [2] [µg/mL] | Inhibition (Trichophyton benhamiae) [µg/mL] | Inhibition (Cryptococcus neoformans) [µg/mL] | Inhibition (Candida albicans) [µg/mL] | Inhibition (Candida tropicalis) [µg/mL] | Inhibition (Aspergillus fumigatus) [µg/mL] | Inhibition (Saprolegnia) [µg/mL] | Inhibition (Microsporum canis) [µg/mL] | C/I ratio [5] | C/I ratio [10] | further results
Cc1nn(C)c(=O)n1-c1ccc(N2CCN(c3ccc(OC[C@@H]4COC(Cn5ccnc5)(c5ccc(Cl)cc5Cl)O4)cc3)CC2)cc1 (some centres undefined) | 100 | >100 | >100 | >100 | 10 | >100 | 100 | > 100 | 100 | >100 | 100 | 0 |  | C/I ratio [1]: 2; C/I ratio [3]: 0; C/I ratio [4]: 0.75
Cn1ncn(-c2ccc(N3CCN(c4ccc(OC[C@@H]5COC(Cn6cncn6)(c6ccc(Cl)cc6Cl)O5)cc4)CC3)cc2)c1=O (some centres undefined) | 10 | 100 | >100 | >100 | 1 | 100 | 100 | 10 | >100 | >100 | >100 |  | 1 | C/I ratio [6]: 1; C/I ratio (Rattus norvegicus [7]): 5; C/I ratio [8]: 0; C/I ratio [9]: 0; C/I ratio [11]: 0.5; C/I ratio [12]: 4
CCCn1ncn(-c2ccc(N3CCN(c4ccc(OC[C@@H]5COC(Cn6cncn6)(c6ccc(Cl)cc6Cl)O5)cc4)CC3)cc2)c1=O (some centres undefined) | 1 | >100 | >100 | >100 | 100 | 100 | >100 | 100 | >100 | >100 | >100 |  | 1 | C/I ratio [13]: 0; C/I ratio [14]: 6; C/I ratio [15]: 0.3; C/I ratio [16]: 0; C/I ratio [17]: 9; C/I ratio (Rattus norvegicus [18]): 0.9
CCCn1nc(C)n(-c2ccc(N3CCN(c4ccc(OC[C@@H]5COC(Cn6cncn6)(c6ccc(Cl)cc6Cl)O5)cc4)CC3)cc2)c1=O (some centres undefined) | >100 | >100 | >100 | >100 | 1 | 100 | 100 | 100 | >100 | >100 | >100 |  |  | C/I ratio [19]: 0; C/I ratio [20]: 1
C=CCn1ncn(-c2ccc(N3CCN(c4ccc(OC[C@@H]5COC(Cn6cncn6)(c6ccc(Cl)cc6Cl)O5)cc4)CC3)cc2)c1=O (some centres undefined) |  |  |  |  |  |  |  |  |  |  |  |  |  | C/I ratio [21]: 0.667; C/I ratio [22]: 0; C/I ratio [23]: 1; Lowest level of total inhibition (Microsporum canis): > 100 µg/mL; C/I ratio [24]: 0.5; C/I ratio [25]: 2; C/I ratio [26]: 1
CCCCn1ncn(-c2ccc(N3CCN(c4ccc(OC[C@@H]5COC(Cn6cncn6)(c6ccc(Cl)cc6Cl)O5)cc4)CC3)cc2)c1=O (some centres undefined) | >100 | >100 | >100 | >100 | 100 | >100 | >100 | >100 | >100 | >100 | >100 | 0 |  | C/I ratio [27]: 1
